Assay results from different studies.
Protocols differ between the studies behind these lines.
Target: Serine/threonine-protein kinase 26 (STK26, Homo sapiens, UniProt Q9P289)

C1=C/COCc2cc(ccc2OCCN2CCCC2)Nc2nccc(n2)-c2cccc(c2)COC/1  remaining binding (binding; 0.1 µM): 74%
COc1ccc2[nH]c3c4[nH]c5ccc(OC)cc5c4c4c(c3c2c1)C(=O)NC4=O  remaining binding (binding; competition with immobilised ligand; 1 µM): 85%
CCCCC(=O)Nc1ccc(-c2ccc3ncn(CCC)c(=O)c3c2)cn1  remaining binding (binding; competition with immobilised ligand; 0.5 µM): 100%
CO[C@@H]1[C@H](N(C)C(=O)c2ccccc2)C[C@H]2O[C@]1(C)n1c3ccccc3c3c4c(c5c6ccccc6n2c5c31)C(=O)NC4  inhibition (enzyme activity; inhibitor; 1 µM): 47%
Cc1cc(O)c(-c2ccc([C@@H](C)CN(C)C)cc2)c2c1[nH]c(=O)c1sccc12  inhibition (enzyme activity; inhibitor; 0.1 µM): 19.3%
CC(C)S(=O)(=O)c1ccc2nccc(Nc3ccc4sc(C5CCCC5)nc4c3)c2c1  activity vs control (enzyme activity; inhibitor; 1 µM): 84%
CC#CC(=O)N1CCC[C@H]1c1nc(-c2ccc(C(=O)Nc3ccccn3)cc2)c2c(N)nccn12  inhibition (enzyme activity; inhibitor; 1 µM): 0%
CN1CCN(C(=O)c2ccc(NC(=O)Nc3ccc(N(C)c4ccnc(Nc5ccc(CS(C)(=O)=O)cc5)n4)cc3)cc2)CC1  remaining binding (binding; competition with immobilised ligand; 1 µM): 11%
